Source: ChEMBL document CHEMBL1125775 (J Med Chem, 1991)

Key:
Glutamate NMDA receptor = assay: N-methyl-D-aspartate glutamate receptor antagonistic activity in cell culture(CC)model; assay type: functional
Outline: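 Functional NMDA antagonism in rat hippocampal cell cultures. Read-out is protection of the cultured neurons against toxicity from extracellularly applied glutamate (the glutamate-induced hippocampal neurodegeneration model).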

[1] = target: T1, Adrenergic receptor alpha-1 (Rattus norvegicus, UniProt P15823+P23944+P43140); assay: Binding affinity against alpha-1 adrenergic receptor; assay type: protein assay
T1 sequence (P15823 whole entry): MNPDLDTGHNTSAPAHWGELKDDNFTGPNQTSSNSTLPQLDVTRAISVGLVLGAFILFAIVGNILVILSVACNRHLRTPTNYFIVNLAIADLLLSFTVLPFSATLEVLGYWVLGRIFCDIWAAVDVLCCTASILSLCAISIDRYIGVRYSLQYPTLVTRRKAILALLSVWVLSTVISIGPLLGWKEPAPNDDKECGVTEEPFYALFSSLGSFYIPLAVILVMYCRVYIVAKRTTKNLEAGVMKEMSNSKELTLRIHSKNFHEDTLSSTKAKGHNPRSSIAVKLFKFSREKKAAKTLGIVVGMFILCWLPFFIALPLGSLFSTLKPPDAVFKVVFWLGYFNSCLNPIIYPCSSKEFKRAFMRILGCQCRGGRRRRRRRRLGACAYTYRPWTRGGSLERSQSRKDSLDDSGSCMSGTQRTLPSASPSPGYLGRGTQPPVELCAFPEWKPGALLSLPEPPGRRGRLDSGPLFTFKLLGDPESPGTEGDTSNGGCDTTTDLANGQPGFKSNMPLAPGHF
T1 sequence (P23944 whole entry): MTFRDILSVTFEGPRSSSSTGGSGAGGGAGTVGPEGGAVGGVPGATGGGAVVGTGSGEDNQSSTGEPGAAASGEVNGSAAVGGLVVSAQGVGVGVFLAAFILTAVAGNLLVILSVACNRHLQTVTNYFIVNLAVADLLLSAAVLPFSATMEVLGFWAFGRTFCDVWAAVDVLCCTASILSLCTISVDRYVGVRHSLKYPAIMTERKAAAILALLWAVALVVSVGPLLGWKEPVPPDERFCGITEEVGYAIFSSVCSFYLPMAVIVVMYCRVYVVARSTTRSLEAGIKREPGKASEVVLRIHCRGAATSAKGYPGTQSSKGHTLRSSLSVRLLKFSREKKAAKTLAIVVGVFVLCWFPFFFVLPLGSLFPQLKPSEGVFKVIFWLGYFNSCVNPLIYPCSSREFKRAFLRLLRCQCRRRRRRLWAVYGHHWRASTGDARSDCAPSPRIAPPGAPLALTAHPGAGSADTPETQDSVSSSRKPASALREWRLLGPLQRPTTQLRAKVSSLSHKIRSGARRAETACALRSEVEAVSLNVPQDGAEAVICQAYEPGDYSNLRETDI
T1 sequence (P43140 whole entry): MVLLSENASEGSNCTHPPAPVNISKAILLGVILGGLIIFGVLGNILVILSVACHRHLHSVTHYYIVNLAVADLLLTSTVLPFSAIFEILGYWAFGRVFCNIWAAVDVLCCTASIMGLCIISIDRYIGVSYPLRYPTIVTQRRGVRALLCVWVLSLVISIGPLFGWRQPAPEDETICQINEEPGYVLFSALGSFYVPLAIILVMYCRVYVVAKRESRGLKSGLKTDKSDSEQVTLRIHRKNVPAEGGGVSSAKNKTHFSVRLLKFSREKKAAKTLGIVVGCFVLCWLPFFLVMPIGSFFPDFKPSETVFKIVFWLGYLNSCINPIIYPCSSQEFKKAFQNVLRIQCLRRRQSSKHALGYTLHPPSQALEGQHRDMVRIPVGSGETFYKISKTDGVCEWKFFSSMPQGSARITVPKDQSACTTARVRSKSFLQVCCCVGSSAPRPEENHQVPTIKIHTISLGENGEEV
Outline: (§1)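 Radioligand binding at α1 adrenergic receptors using [3H]prazosin in a standard binding assay.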

[2] = system: Alpha-1 adrenergic receptor versus NMDA receptor; assay: (§2) Therapeutic index is the ratio of IC50 value for Alpha-1 adrenergic receptor to that for NMDA.; details: read-out: TI
Outline: (§3)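 Selectivity index calculated as α1 adrenergic potency ([3H]prazosin binding) divided by activity in the rat hippocampal culture glutamate-neurotoxicity model.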

[3] = target: T1, Adrenergic receptor alpha-1; assay: Compound was tested for the binding affinity against Alpha-1 adrenergic receptor; assay type: protein assay; outline: as §1
[4] = as §2; outline: as §3
[5] = target: Muscarinic acetylcholine receptor M3 (Rattus norvegicus, UniProt P08483); assay: Compound was tested for the binding affinity against muscarinic acetylcholine receptorby using [3H]QNB as radioligand
[6] = target: T2, 5-hydroxytryptamine receptor 1A (Mus musculus, UniProt Q64264); assay: Compound was tested for the binding affinity against 5-hydroxytryptamine 1A receptor by using [3H]DPAT as radioligand
T2 sequence (Q64264 whole entry): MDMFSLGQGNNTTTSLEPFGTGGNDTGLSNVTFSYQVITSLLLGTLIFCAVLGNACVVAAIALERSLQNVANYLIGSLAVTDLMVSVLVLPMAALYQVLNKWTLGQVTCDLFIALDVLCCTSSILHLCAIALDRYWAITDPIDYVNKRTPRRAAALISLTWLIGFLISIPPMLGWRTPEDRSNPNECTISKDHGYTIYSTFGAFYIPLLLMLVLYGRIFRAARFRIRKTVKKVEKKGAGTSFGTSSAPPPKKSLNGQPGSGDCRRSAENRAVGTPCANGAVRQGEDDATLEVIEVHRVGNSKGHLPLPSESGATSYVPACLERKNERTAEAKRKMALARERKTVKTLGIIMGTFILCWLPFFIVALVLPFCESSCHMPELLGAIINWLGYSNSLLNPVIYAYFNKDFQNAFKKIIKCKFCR

D(2) dopamine receptor = D(2) dopamine receptor (Homo sapiens, UniProt P14416); assay: Compound was tested for the binding affinity against dopamine receptor D2 by using [3H]spiperone as radioligand
D(1A) dopamine receptor = D(1A) dopamine receptor (Mus musculus, UniProt Q61616); assay: Compound was tested for the binding affinity against dopamine receptor D1 by using [3H]-SCH- 23390 as radioligand
Histamine H1 receptor = Histamine H1 receptor (Homo sapiens, UniProt P35367); assay: Compound was tested for the binding affinity against histamine H1 receptor by using [3H]mepyramine as radioligand
[7] = target: 5-hydroxytryptamine receptor 2A (Bos taurus, UniProt Q75Z89); assay: Compound was tested for the binding affinity against 5-hydroxytryptamine 2 receptor by using [3H]ketanserin as radioligand
Mu-type opioid receptor = Mu-type opioid receptor (Homo sapiens, UniProt P35372); assay: Compound was tested for the binding affinity against opioid receptor mu by using [3H]naloxone as radioligand
Chain of Mu-type opioid receptor (P35372 whole entry): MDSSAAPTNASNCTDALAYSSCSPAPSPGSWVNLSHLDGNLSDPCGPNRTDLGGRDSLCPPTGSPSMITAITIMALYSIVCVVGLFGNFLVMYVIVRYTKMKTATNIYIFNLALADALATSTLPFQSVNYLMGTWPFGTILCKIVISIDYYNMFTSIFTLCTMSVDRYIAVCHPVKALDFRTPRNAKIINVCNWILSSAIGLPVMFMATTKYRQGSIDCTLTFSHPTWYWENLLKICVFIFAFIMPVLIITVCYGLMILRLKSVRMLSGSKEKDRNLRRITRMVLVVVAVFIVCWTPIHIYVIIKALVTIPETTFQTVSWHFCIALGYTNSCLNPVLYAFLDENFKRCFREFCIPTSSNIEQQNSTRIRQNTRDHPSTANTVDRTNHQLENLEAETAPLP

Chain of D(2) dopamine receptor (P14416 whole entry): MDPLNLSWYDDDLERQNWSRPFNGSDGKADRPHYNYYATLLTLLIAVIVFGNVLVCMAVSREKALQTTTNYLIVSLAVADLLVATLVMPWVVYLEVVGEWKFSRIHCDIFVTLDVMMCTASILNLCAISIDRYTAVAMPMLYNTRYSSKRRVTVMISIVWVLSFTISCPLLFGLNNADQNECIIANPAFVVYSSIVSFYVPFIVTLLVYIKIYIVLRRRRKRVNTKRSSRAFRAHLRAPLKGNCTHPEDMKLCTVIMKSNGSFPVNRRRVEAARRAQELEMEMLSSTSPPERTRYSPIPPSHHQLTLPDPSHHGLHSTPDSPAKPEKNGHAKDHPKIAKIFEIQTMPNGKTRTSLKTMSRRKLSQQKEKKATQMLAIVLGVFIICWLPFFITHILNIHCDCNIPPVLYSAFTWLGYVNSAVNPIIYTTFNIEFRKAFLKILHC
Chain of Muscarinic acetylcholine receptor M3 (P08483 whole entry): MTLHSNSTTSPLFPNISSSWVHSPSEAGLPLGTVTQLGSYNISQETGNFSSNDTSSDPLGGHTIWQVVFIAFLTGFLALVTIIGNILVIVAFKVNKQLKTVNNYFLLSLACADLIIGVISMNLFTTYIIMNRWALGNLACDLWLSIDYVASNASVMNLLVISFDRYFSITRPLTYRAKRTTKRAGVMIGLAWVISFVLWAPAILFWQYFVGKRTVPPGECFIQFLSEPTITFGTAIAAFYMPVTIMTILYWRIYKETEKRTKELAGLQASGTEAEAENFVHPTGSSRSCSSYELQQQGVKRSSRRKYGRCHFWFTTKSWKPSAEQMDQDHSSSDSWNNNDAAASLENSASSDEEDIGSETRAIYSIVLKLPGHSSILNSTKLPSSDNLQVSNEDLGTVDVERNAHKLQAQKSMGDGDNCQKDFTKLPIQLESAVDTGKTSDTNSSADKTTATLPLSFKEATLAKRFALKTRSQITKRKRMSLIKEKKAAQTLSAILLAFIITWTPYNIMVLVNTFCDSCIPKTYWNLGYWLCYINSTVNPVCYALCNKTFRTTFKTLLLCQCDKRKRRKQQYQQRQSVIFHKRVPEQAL
Chain of Histamine H1 receptor (P35367 whole entry): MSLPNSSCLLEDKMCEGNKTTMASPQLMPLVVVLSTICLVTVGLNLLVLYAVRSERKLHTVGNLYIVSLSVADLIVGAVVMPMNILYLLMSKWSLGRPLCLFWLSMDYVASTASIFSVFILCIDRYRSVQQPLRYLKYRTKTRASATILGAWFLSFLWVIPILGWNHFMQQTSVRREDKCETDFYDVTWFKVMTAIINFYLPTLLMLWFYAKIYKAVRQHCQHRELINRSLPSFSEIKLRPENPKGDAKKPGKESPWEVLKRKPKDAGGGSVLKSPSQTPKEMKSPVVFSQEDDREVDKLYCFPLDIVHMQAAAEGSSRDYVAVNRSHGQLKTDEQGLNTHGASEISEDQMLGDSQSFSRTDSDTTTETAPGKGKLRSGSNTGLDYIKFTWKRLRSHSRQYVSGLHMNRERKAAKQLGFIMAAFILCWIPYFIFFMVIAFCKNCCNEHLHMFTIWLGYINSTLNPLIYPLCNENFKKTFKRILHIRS
Chain of D(1A) dopamine receptor (Q61616 whole entry): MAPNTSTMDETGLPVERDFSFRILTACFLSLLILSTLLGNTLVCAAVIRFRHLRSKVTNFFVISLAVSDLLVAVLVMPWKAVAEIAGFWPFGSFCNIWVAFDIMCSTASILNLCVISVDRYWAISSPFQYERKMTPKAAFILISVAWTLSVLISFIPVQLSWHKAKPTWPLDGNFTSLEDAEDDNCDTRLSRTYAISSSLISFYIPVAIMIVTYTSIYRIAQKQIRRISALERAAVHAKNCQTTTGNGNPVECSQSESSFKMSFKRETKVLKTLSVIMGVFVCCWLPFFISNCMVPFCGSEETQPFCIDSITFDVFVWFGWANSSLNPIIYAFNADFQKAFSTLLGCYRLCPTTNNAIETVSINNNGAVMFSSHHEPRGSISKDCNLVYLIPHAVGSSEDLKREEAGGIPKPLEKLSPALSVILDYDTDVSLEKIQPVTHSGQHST
Chain of 5-hydroxytryptamine receptor 2A (Q75Z89 whole entry): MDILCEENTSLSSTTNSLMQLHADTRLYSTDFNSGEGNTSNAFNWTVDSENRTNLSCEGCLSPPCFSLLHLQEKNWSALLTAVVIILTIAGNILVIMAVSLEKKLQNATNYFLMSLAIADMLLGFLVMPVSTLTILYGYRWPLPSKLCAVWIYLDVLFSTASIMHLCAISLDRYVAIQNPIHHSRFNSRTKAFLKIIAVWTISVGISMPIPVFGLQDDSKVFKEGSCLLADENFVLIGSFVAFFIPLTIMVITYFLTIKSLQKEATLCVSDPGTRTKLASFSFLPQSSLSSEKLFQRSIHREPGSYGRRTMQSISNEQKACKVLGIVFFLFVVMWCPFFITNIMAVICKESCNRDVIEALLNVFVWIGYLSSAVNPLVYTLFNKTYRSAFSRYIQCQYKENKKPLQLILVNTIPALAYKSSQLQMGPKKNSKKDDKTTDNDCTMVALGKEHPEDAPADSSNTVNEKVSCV

| IC50 (Glutamate NMDA receptor) | IC50 [1] | Compound | selectivity ratio [2] | further results |
| --- | --- | --- | --- | --- |
| > 10000 nM | > 10000 nM | C[C@@H]([C@@H](O)c1ccc(O)cc1)N1CCN(C(=O)c2ccccc2)CC1 | – | – |
| – | 573 nM | C[C@@H]([C@H](O)c1ccccc1)N1CCC(Cc2ccccc2)CC1 | 0.28 | – |
| > 10000 nM | > 10000 nM | CC(CO)N1CCC(Cc2ccccc2)CC1 (stereo not given) | – | – |
| – | 220 nM | C[C@@H]([C@H](O)c1ccc(F)cc1)N1CCC(Cc2ccccc2)CC1 | 0.94 | – |
| 5000 nM | 2133 nM | OC(CN1CCC(Cc2ccccc2)CC1)c1ccccc1 (stereo not given) | 0.43 | – |
| 153 nM | 130 nM | CC(Cc1ccc(O)cc1)N1CCC(Cc2ccccc2)CC1 (stereo not given) | 0.85 | – |
| 290 nM | 347 nM | c1ccc(CCN2CCC(Cc3ccccc3)CC2)cc1 | 1.19 | – |
| 10000 nM | – | C[C@@H]([C@@H](O)c1ccc(O)cc1)N1CCN(Cc2ccccc2)CC1 | – | IC50 [3]: 4633 nM |
| 3700 nM | 3400 nM | C[C@@H]([C@@H](O)c1ccccc1)N1CCC(Cc2ccccc2)CC1 | 0.92 | – |
| 100 nM | 2566 nM | C[C@@H]([C@@H](O)c1ccc(F)cc1)N1CCC(Cc2ccccc2)CC1 | 25.6 | – |
| – | – | C[C@@H]([C@@H](O)c1ccc(O)cc1)N1CCC(Cc2ccccc2)CC1 (stereo in doubt; 2) [(S)-IFENPRODIL] | – | IC50 [3]: 843 nM |
| – | 2306 nM | C[C@@H]([C@@H](O)c1ccc(O)cc1)N1CCC(Cc2ccccc2)CC1 (stereo in doubt; 18) [(S)-IFENPRODIL] | – | TI [4]: 48 |
| – | 629 nM | C[C@@H]([C@@H](O)c1ccc(O)cc1)N1CCC(Cc2ccccc2)CC1 (stereo in doubt; 19) [(S)-IFENPRODIL] | – | – |
| – | 135 nM | C[C@@H]([C@H](O)c1ccc(O)cc1)N1CCC(Cc2ccccc2)CC1 [(R,S)-IFENPRODIL] | – | – |
| – | – | CC(C(O)c1ccc(O)cc1)N1CCC(Cc2ccccc2)CC1 (stereo not given) [IFENPRODIL] | – | IC50 [5]: > 1000 nM; IC50 [6]: 238 nM; IC50 (D(2) dopamine receptor): > 1000 nM; IC50 (D(1A) dopamine receptor): > 1000 nM; IC50 (Histamine H1 receptor): 1000 nM; IC50 [7]: 610 nM; IC50 [3]: 100 nM; IC50 (Mu-type opioid receptor): > 1000 nM |

| Compound | IC50 (Glutamate NMDA receptor) | IC50 [1] | selectivity ratio [2] | further results |
| --- | --- | --- | --- | --- |
| CCCC1CCN([C@@H](C)[C@@H](O)c2ccc(O)cc2)CC1 | 6300 nM | 2867 nM | 0.61 | – |
| C[C@@H]([C@H](O)c1ccc(O)cc1)N1CCCCC1 | > 10000 nM | > 10000 nM | – | – |
| C[C@@H]([C@@H](O)c1ccc(O)cc1)N1CCCCC1 | > 10000 nM | > 10000 nM | – | – |
